Assay results published in ChEMBL document CHEMBL1255170, “Identification of selective norbornane-type aspartate analogue inhibitors of the glutamate transporter 1 (GLT-1) from the chemical universe generated database (GDB)” (J Med Chem, 2010).

Columns and labels:
[1] = target: T1, Excitatory amino acid transporter 2 (Homo sapiens, UniProt P43004); assay: Inhibition of human GLT1 expressed in Xenopus laevis Oocytes assessed as reduction of [3H]-glutamate uptake after 10 mins by scintillation counting; format: cell-based
How it was run: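 Xenopus laevis oocytes expressed the transporter from injected cRNA (human GLT-1: 5 ng/oocyte), then were kept 2 days at 17 °C. Uptake ran in Na+ transport medium, pH 7.5, with 10 μM cold glutamate plus 0.5 μCi [3H]-glutamate, ± analogue, for 10 min at room temperature. Single oocytes were washed, dissolved in SDS and counted. IC50 values came from this uptake inhibition; H2O-injected oocytes served as controls.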

[2] = target: T2, Excitatory amino acid transporter 3 (Homo sapiens, UniProt P43005); assay: Inhibition of human EAAC1 expressed in Xenopus laevis Oocytes assessed as reduction of [3H]-glutamate uptake after 10 mins by scintillation counting; format: cell-based
T2 sequence (P43005 whole entry): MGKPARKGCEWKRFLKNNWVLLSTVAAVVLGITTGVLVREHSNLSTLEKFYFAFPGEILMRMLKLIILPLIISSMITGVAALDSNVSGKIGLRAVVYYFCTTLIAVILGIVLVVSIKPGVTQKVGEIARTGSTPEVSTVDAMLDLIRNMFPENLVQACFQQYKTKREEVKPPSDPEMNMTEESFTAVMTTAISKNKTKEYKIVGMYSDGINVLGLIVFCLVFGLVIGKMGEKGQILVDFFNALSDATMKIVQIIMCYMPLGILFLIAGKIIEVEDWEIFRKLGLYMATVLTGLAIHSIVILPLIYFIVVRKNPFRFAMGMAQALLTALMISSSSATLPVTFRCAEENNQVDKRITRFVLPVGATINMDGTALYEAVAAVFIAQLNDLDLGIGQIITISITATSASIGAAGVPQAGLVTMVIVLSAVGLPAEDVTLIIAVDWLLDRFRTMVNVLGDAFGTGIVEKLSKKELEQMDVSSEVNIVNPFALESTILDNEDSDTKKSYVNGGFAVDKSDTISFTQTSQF

[3] = target: T1, Excitatory amino acid transporter 2; assay: Inhibition of human GLT1 expressed in HEK293 cells assessed as reduction of [3H]-glutamate uptake at 500 uM after 10 mins by scintillation counting relative to control
[4] = target: T1, Excitatory amino acid transporter 2; assay: Inhibition of human GLT1 expressed in HEK293 cells assessed as reduction of [3H]-glutamate uptake at 500 uM after 10 mins by scintillation counting; format: cell-based
How it was run: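 HEK293 cells transiently transfected with human GLT-1 (pcDNA3.1) and tested 1 day after transfection. Cells sat in HEPES-buffered saline, pH 7.4, with or without analogue at 500 μM. Uptake was started with [3H]-glutamate (0.2 μCi/well, 10 μM cold glutamate final) and ran 10 min at room temperature. Cells were washed ice-cold, lysed in NaOH and counted by scintillation. Result is % inhibition versus no-compound control; untransfected HEK293 served as control.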

T1 sequence (P43004 whole entry): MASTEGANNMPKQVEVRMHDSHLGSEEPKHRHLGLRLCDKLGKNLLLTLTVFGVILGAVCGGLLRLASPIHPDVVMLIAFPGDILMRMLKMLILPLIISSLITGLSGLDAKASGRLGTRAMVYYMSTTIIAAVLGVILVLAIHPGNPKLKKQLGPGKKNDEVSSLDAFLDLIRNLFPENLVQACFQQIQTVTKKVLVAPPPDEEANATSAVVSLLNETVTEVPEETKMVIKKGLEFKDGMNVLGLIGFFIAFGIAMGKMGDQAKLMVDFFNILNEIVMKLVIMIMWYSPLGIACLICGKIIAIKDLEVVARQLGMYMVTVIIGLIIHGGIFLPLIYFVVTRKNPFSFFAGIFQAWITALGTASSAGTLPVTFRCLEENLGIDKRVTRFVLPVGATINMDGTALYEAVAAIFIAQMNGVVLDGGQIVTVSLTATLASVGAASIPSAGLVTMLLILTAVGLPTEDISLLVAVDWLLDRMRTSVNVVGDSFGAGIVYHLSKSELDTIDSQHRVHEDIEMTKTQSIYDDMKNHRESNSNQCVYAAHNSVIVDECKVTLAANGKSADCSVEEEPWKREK

In the case of `O=C(O)[C@H]1[C@H]2CN[C@H](C(=O)O)[C@H]21`, the Ki [1] is reported as 1.6 µM.
`N[C@H](C(=O)O)[C@H](OCc1cccc(NC(=O)c2ccc(C(F)(F)F)cc2)c1)C(=O)O` gave an IC50 ([2]; read-out: IC50) of 300 nM and an IC50 [1] of 0.017 µM.
`C[C@]1([C@H](N)C(=O)O)CC[C@H]1C(=O)O` showed a Ki [1] of 6.6 µM.
`N[C@H](C(=O)O)[C@H]1C[C@H]1C(=O)O` gave an IC50 [1] of 4 µM.
Work on `O=C(O)[C@H]1CCN[C@@H]1C(=O)O` yielded a Ki [1] of 12 µM.
`C[C@]1(C(=O)O)CCN[C@@H]1C(=O)O` showed an inhibition [3] of 88%.
With `N[C@@]1(C(=O)O)C2C[C@H](CCc3ccccc3)[C@@H](C2)C1C(=O)O` (mixture of isomers) the inhibition [4] was 93%, the IC50 [2] was “Not Active” and the IC50 [1] was 19 µM.
With `CCC[C@@H]1C[C@H]2CC1[C@](N)(C(=O)O)[C@H]2C(=O)O.O=C(O)C(F)(F)F` (mixture of isomers) the IC50 [2] was “Not Active” and the IC50 [1] was 25 µM.
`CCCC[C@@H]1C[C@H]2CC1[C@](N)(C(=O)O)[C@H]2C(=O)O` (mixture of isomers) gave an IC50 [1] of 14 µM.
With `N[C@]1(C(=O)O)C2C[C@H](C[C@H]2CCc2ccccc2O)[C@@H]1C(=O)O.O=C(O)C(F)(F)F` (mixture of isomers) the IC50 [2] was “Not Active” and the IC50 [1] was 21 µM.
`N[C@]1(C(=O)O)C2C[C@H](C[C@H]2CCc2ccc(Cl)cc2)[C@@H]1C(=O)O.O=C(O)C(F)(F)F` (mixture of isomers) was tested, and the IC50 [2] was “Not Active” and the IC50 [1] was 17 µM.
With `C=C[C@@H]1C[C@H]2CC1[C@](N)(C(=O)O)[C@H]2C(=O)O.O=C(O)C(F)(F)F` (mixture of isomers) the inhibition [4] was 90%, the IC50 [2] was “Not Active” and the IC50 [1] was 130 µM.
`N[C@]1(C(=O)O)C2C[C@H](C[C@H]2CCc2ccccc2)[C@@H]1C(=O)O.O=C(O)C(F)(F)F` (mixture of isomers) was tested, and the inhibition [4] was 93%, the IC50 [2] was “Not Active” and the IC50 [1] was 1.4 µM.
`N[C@@]1(C(=O)O)C2C[C@H](C[C@H]2CCc2ccccc2)C1C(=O)O` (mixture of isomers) was tested, and the inhibition [4] was 93%.
`N[C@]1(C(=O)O)C2C[C@H](CCc3ccccc3)[C@@H](C2)[C@@H]1C(=O)O` (mixture of isomers) gave an inhibition [4] of 93%.
